ChEMBL document CHEMBL1121953, “Carbon-7 substituted actinomycin D analogues as improved antitumor agents: synthesis and DNA-binding and biological properties” (J Med Chem, 1982)
≈ marks a conversion by molar mass, not a printed value. *1 amine or outer side, *2 acyl side, *3 side chain or, on linkers, in order; H or OH if unused. Where a SMILES comes first, the peptide text is derived from it. Bridges are numbered along the chain shown (N, C = ends). Roman numbers before positions name the chains, in order. [ ]: non-standard residue; d: D form. Actinocin(9to1) = Cc1c2oc3c(C)ccc(C(=O)[*:1])c3nc-2c(C(=O)[*:2])c(N)c1=O; NMeV = CN[C@H](C(=O)O)C(C)C; Sar = CNCC(=O)O

Key:
[1] = test system: P388; experiment: Antitumor activity against P-388 lymphocytic leukemia in CDF1 hybrid male mice measured as median survival time ( 0.15 mg/kg),ip; assay type: functional, Mus musculus
Method in brief: (§1)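 Male CDF1 mice (18-23 g) were inoculated ip with 10⁶ P-388 cells on day 0. Drug was given ip in 10% dimethyl sulfoxide-saline on days 1, 5 and 9. Test solutions were kept at 0-4 °C, protected from light, and checked periodically for stability and homogeneity by TLC and HPLC. Read-out was survival, median survival time, increase in life span and tumor-free cures per 7 animals.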

[2] = test system: P388; experiment: Antitumor activity against P-388 lymphocytic leukemia in CDF1 hybrid male mice measured as percent increase in lifespan(0.6 mg/kg),ip; assay type: functional, Mus musculus; method in brief: as §1
[3] = test system: P388; experiment: Antitumor activity against P-388 lymphocytic leukemia in CDF1 hybrid male mice measured as percent increase in lifespan(0.15 mg/kg),ip; assay type: functional, Mus musculus; method in brief: as §1
[4] = test system: P388; experiment: Antitumor activity against P-388 lymphocytic leukemia in CDF1 hybrid male mice measured as median survival time ( 0.6 mg/kg),ip; assay type: functional, Mus musculus; method in brief: as §1
[5] = organism: Homo sapiens; experiment: In vitro growth inhibitory activity against human lymphoblastic leukemia cells; assay type: functional; conditions: read-out: ID50 (the source's name)
Method in brief: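 CCRF-CEM human lymphoblastic leukemia cells in log-phase growth; compounds dissolved in Me₂SO, final growth medium 1% Me₂SO.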

[6] = test system: P388; experiment: Antitumor activity against P-388 lymphocytic leukemia in CDF1 hybrid male mice measured as percent increase in lifespan(0.3 mg/kg),ip; assay type: functional, Mus musculus; method in brief: as §1
[7] = test system: P388; experiment: Antitumor activity against P-388 lymphocytic leukemia in CDF1 hybrid male mice measured as median survival time ( 1.2 mg/kg),ip; assay type: functional, Mus musculus; method in brief: as §1
[8] = test system: P388; experiment: Minimum effective dose was determined compared to 7-(2,3-Epoxypropoxy)-actinomycin D against P-388 leukemia in mice(4 days); assay type: functional, Mus musculus
Method in brief: (§2)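 MED was the dose (mg/kg) giving a 40% increase in life span over control in mice bearing ip P-388 leukemia. Drug was given ip in 10% dimethyl sulfoxide-saline on a q4d 1, 5, 9 (three injections) or qd 1-4 (four injections) schedule.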

[9] = test system: P388; experiment: Number of mice with P-388 lymphocytic leukemia cured( 0.3 mg/kg),ip; 2/7; assay type: functional, Mus musculus; method in brief: as §1
[10] = test system: P388; experiment: Antitumor activity against P-388 lymphocytic leukemia in CDF1 hybrid male mice measured as percent increase in lifespan( 1.8 mg/kg),ip; assay type: functional; conditions: Mus musculus; method in brief: as §1
[11] = test system: P388; experiment: Maximum tolerated dose was determined compared to 7-(2,3-Epoxypropoxy)-actinomycin D against P-388 leukemia in mice(3 days); assay type: functional, Mus musculus
Method in brief: (§3)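 Tumor-free male CDF1 mice (18-23 g) received a broad dose range ip in 10% dimethyl sulfoxide-saline, either on days 1, 5, 9 (three injections) or on 4 successive days (qd 1-4). Deaths were recorded over 21 days. MTD was the dose lethal to 10% (LD10), taken from a plot of log dose vs percent mortality. Average of two experiments.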

[12] = test system: P388; experiment: Antitumor activity against P-388 lymphocytic leukemia in CDF1 hybrid male mice measured as median survival time ( 1.8 mg/kg),ip; assay type: functional, Mus musculus; method in brief: as §1
[13] = test system: P388; experiment: Minimum effective dose was determined compared to 7-(2,3-Epoxypropoxy)-actinomycin D against P-388 leukemia in mice(3 days); assay type: functional, Mus musculus; design: unit: mg/kg; method in brief: as §2
[14] = test system: P388; experiment: Number of mice with P-388 lymphocytic leukemia cured.( 1.8 mg/kg),ip; 0/7; assay type: functional, Mus musculus
[15] = test system: P388; experiment: Antitumor activity against P-388 lymphocytic leukemia in CDF1 hybrid male mice measured as median survival time ( 0.3 mg/kg),ip; assay type: functional, Mus musculus; method in brief: as §1
[16] = test system: P388; experiment: Maximum tolerated dose was determined compared to 7-(2,3-Epoxypropoxy)-actinomycin D against P-388 leukemia in mice(4 days); assay type: functional, Mus musculus; method in brief: as §3
[17] = test system: P388; experiment: Antitumor activity against P-388 lymphocytic leukemia in CDF1 hybrid male mice measured as percent increase in lifespan( 1.2 mg/kg),ip; assay type: functional; conditions: Mus musculus; method in brief: as §1
[18] = test system: P388; experiment: Number of mice with P-388 lymphocytic leukemia cured( 0.15 mg/kg),ip.; 0/7; assay type: functional, Mus musculus; method in brief: as §1
[19] = test system: P388; experiment: Number of mice with P-388 lymphocytic leukemia cured( 1.2 mg/kg),ip; 0/7; assay type: functional, Mus musculus; method in brief: as §1
[20] = test system: P388; experiment: Number of mice with P-388 lymphocytic leukemia cured( 0.6 mg/kg),ip; 1/7; assay type: functional, Mus musculus; method in brief: as §1
[21] = test system: P388; experiment: Number of mice with P-388 lymphocytic leukemia cured( 0.250 mg/kg),ip; 0/7; assay type: functional, Mus musculus; conditions: dose 0.25 mg/kg
[22] = test system: P388; experiment: Antitumor activity against P-388 lymphocytic leukemia in CDF1 hybrid male mice measured as median survival time (0.125 mg/kg),ip; assay type: functional, Mus musculus; method in brief: as §1
[23] = test system: P388; experiment: Number of mice with P-388 lymphocytic leukemia cured( 0.031 mg/kg),ip; 0/7; assay type: functional, Mus musculus
[24] = test system: P388; experiment: Antitumor activity against P-388 lymphocytic leukemia in CDF1 hybrid male mice measured as percent increase in lifespan( 0.031 mg/kg),ip; assay type: functional; conditions: Mus musculus; method in brief: as §1
[25] = test system: P388; experiment: Antitumor activity against P-388 lymphocytic leukemia in CDF1 hybrid male mice measured as median survival time (0.031 mg/kg),ip; assay type: functional, Mus musculus; method in brief: as §1
[26] = test system: P388; experiment: Antitumor activity against P-388 lymphocytic leukemia in CDF1 hybrid male mice measured as percent increase in lifespan( 0.125 mg/kg),ip; assay type: functional; conditions: Mus musculus; method in brief: as §1
[27] = Therapeutic Index measured as the MTD/MED ratio compared to that of compound 4; conditions: read-out: Therapeutic index
Method in brief: (§4)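 Therapeutic index is MTD/MED, with ip dosing in 10% dimethyl sulfoxide-saline on a qd 1-4 or q4d 1, 5, 9 schedule. MED is the dose giving a 40% increase in life span over control in P-388-bearing mice. MTD is the LD10 in tumor-free male CDF1 mice (18-23 g) over 21 days, read from a log dose vs. percent mortality plot and averaged over 2-3 experiments.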

[28] = test system: P388; experiment: Antitumor activity against P-388 lymphocytic leukemia in CDF1 hybrid male mice measured as median survival time ( 0.375 mg/kg),ip; assay type: functional, Mus musculus; method in brief: as §1
[29] = test system: P388; experiment: Number of mice with P-388 lymphocytic leukemia cured( 0.125 mg/kg),ip.; 1/7; assay type: functional, Mus musculus
[30] = test system: P388; experiment: Antitumor activity against P-388 lymphocytic leukemia in CDF1 hybrid male mice measured as median survival time (0.25 mg/kg),ip; assay type: functional, Mus musculus; method in brief: as §1
[31] = In vitro growth inhibitory activity for effect on melting temperature of DNA was determined
Method in brief: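 DNA thermal denaturation; ΔTm = Tm of DNA-drug complex minus Tm of DNA. Drug 1.4×10⁻⁴ M, DNA (P) 1.4×10⁻³ M in 0.01 M phosphate buffer pH 7.0 with 5×10⁻³ M EDTA and 5% dimethyl sulfoxide.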

[32] = test system: P388; experiment: Antitumor activity against P-388 lymphocytic leukemia in CDF1 hybrid male mice measured as percent increase in lifespan(0.062 mg/kg),ip; assay type: functional, Mus musculus; method in brief: as §1
[33] = test system: P388; experiment: Antitumor activity against P-388 lymphocytic leukemia in CDF1 hybrid male mice measured as median survival time (0.062 mg/kg),ip; assay type: functional, Mus musculus; method in brief: as §1
[34] = test system: P388; experiment: Antitumor activity against P-388 lymphocytic leukemia in CDF1 hybrid male mice measured as percent increase in lifespan( 0.250 mg/kg),ip; assay type: functional; conditions: Mus musculus; method in brief: as §1
[35] = Therapeutic Index measured as the MTD/MED ratio compared to that of compound 3; conditions: read-out: Therapeutic index; method in brief: as §4
[36] = test system: P388; experiment: Number of mice with P-388 lymphocytic leukemia cured.( 0.062 mg/kg),ip; 0/7; assay type: functional, Mus musculus

For `Cc1c2oc3c(C)c(OCC(O)CO)cc(C(=O)N[C@@H]4C(=O)N[C@H](C(C)C)C(=O)N5CCC[C@H]5C(=O)N(C)CC(=O)N(C)[C@@H](C(C)C)C(=O)O[C@@H]4C)c3nc-2c(C(=O)N[C@@H]2C(=O)N[C@H](C(C)C)C(=O)N3CCC[C@H]3C(=O)N(C)CC(=O)N(C)[C@@H](C(C)C)C(=O)O[C@@H]2C)c(N)c1=O` (stereo partly specified), the MST [1] was 16 days, the ILS [2] was 136% and the ILS [3] was 45%. For the same compound, the MST [4] was 25 days, the IC50 [5] was 0.085 µg/mL (≈ 0.0632 µM) and the ILS [6] was 82%. The MST [7] was 32 days, the MED [8] was 0.125 and the Cure [9] was 2. The ILS at 1.8 mg/kg [10] was 36%, the MTD [11] was 1.8 and the MST [12] was 15 days. The MED [13] was 0.15, the Cure [14] was 0 and the MST [15] was 20 days. For the same compound, the MTD [16] was 1.4, the ILS at 1.2 mg/kg [17] was 191% and the Cure [18] was 0. It also gave a Cure [19] of 0 and a Cure [20] of 1.
`Cc1c2oc3c(C)ccc(C(=O)N[C@@H]4C(=O)N[C@H](C(C)C)C(=O)N5CCC[C@H]5C(=O)N(C)CC(=O)N(C)[C@@H](C(C)C)C(=O)O[C@@H]4C)c3nc-2c(C(=O)N[C@@H]2C(=O)N[C@H](C(C)C)C(=O)N3CCC[C@H]3C(=O)N(C)CC(=O)N(C)[C@@H](C(C)C)C(=O)O[C@@H]2C)c(N)c1=O` [DACTINOMYCIN] (I: T[dV]P[Sar][NMeV] / II: T[dV]P[Sar][NMeV]; ester I:1-I:C, II:1-II:C; linker I:N-II:N via Actinocin(9to1)) showed a Cure [21] of 0, an MST [22] of 26 days and a Cure [23] of 0. It also gave an IC50 [5] of 0.06 µg/mL (≈ 0.0478 µM), an ILS at 0.031 mg/kg [24] of 18% and an MST [25] of 13 days. The MED [8] was 0.05, the ILS at 0.125 mg/kg [26] was 136% and the selectivity ratio [27] was 3. The MTD [11] was 0.25, the MST [28] was 9 days and the MED [13] was 0.0625. For the same compound, the MTD [16] was 0.15, the Cure [29] was 1 and the MST [30] was 17 days. It also gave a DNA melting temperature shift (ΔTm) [31] of 7.1 °C, an ILS [32] of 45% and an MST [33] of 16 days. The ILS at 0.25 mg/kg [34] was 55%, the selectivity ratio [35] was 4 and the Cure [36] was 0.
